# “And” between values parts separate entries of the source, which are not always exact repeats. Equal entries are not always repeated.
# Test system: HEK-293T
# Test: Multiplex assay against HEK293T
# Type: toxicity, cell-based
# Settings: human, number of replicates 2
# Procedure, shortened: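 Values for tubulin, mitochondrial-mass and membrane-permeability phenotypes are per cents of cells with healthy nuclei. These cells were identified by CellPathfinder machine-learning gating of live cells that had been stained at seeding with Hoechst33342, BioTracker Green Microtubule Cytoskeleton Dye, MitoTracker Red and Annexin V Alexa Fluor 680 and imaged on a CQ1 microscope at 37°C and 5% CO2 after compound addition. The gating first set Hoechst high-intensity objects apart from normal cells, then split normal cells into healthy, pyknosed or fragmented nuclei, and pyknosed cells into mitotic or apoptotic.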
# [1] = 12 h, 1 µM, compound concentration 1 uM
# [2] = 12 h, 10 µM, compound concentration 10 uM
# [3] = 24 h, 1 µM, compound concentration 1 uM
# [4] = 24 h, 10 µM, compound concentration 10 uM
# [5] = 48 h, 1 µM, compound concentration 1 uM
# [6] = 48 h, 10 µM, compound concentration 10 uM
compound,measurement,setting,value
CCn1ccc(Nc2ncc3c(n2)-c2c(nn(C)c2-c2ccc(-c4cnn(C)c4)cc2Cl)CC3)n1,Population Apoptotic (%),[1],31% and 47%
same,Population Fragmented Nuclei (%),[1],3%
same,Population Healthy Nuclei (%),[1],87% and 84%
same,Population Hoechst High Intensity Objects (%),[1],14% and 10%
same,Population Membrane Permeable-Phenotype (%),[1],1% and 0%
same,Population Mitochondria Different-Phenotype (%),[1],44% and 42%
same,Population Mitotic Cells (%),[1],68% and 52%
same,Population Normal (%),[1],85% and 89%
same,Population Pyknosed Nuclei (%),[1],8% and 12%
same,Population Tubulin-Different-Phenotype (%),[1],84% and 81%
same,Total Cell Count,[1],429 and 424
same,Population Apoptotic (%),[2],76% and 63%
same,Population Fragmented Nuclei (%),[2],4% and 9%
same,Population Healthy Nuclei (%),[2],86% and 80%
same,Population Hoechst High Intensity Objects (%),[2],11%
same,Population Membrane Permeable-Phenotype (%),[2],3% and 0%
same,Population Mitochondria Different-Phenotype (%),[2],58% and 68%
same,Population Mitotic Cells (%),[2],24% and 36%
same,Population Normal (%),[2],88%
same,Population Pyknosed Nuclei (%),[2],8% and 10%
same,Population Tubulin-Different-Phenotype (%),[2],92% and 94%
same,Total Cell Count,[2],332 and 321
same,Population Apoptotic (%),[3],26% and 62%
same,Population Fragmented Nuclei (%),[3],5%
same,Population Healthy Nuclei (%),[3],87% and 85%
same,Population Hoechst High Intensity Objects (%),[3],13% and 15%
same,Population Membrane Permeable-Phenotype (%),[3],1%
same,Population Mitochondria Different-Phenotype (%),[3],40% and 28%
same,Population Mitotic Cells (%),[3],73% and 37%
same,Population Normal (%),[3],86% and 84%
same,Population Pyknosed Nuclei (%),[3],7% and 9%
same,Population Tubulin-Different-Phenotype (%),[3],80% and 69%
same,Total Cell Count,[3],473 and 512
same,Population Apoptotic (%),[4],72% and 81%
same,Population Fragmented Nuclei (%),[4],4% and 11%
same,Population Healthy Nuclei (%),[4],89% and 80%
same,Population Hoechst High Intensity Objects (%),[4],15% and 18%
same,Population Membrane Permeable-Phenotype (%),[4],0% and 1%
same,Population Mitochondria Different-Phenotype (%),[4],34% and 45%
same,Population Mitotic Cells (%),[4],27% and 18%
same,Population Normal (%),[4],84% and 81%
same,Population Pyknosed Nuclei (%),[4],5% and 8%
same,Population Tubulin-Different-Phenotype (%),[4],80%
same,Total Cell Count,[4],438 and 393
same,Population Apoptotic (%),[5],52% and 61%
same,Population Fragmented Nuclei (%),[5],13% and 10%
same,Population Healthy Nuclei (%),[5],83% and 85%
same,Population Hoechst High Intensity Objects (%),[5],20%
same,Population Membrane Permeable-Phenotype (%),[5],4% and 2%
same,Population Mitochondria Different-Phenotype (%),[5],7% and 12%
same,Population Mitotic Cells (%),[5],47% and 38%
same,Population Normal (%),[5],79%
same,Population Pyknosed Nuclei (%),[5],2% and 3%
same,Population Tubulin-Different-Phenotype (%),[5],60% and 59%
same,Total Cell Count,[5],930 and 827
same,Population Apoptotic (%),[6],41% and 52%
same,Population Fragmented Nuclei (%),[6],11% and 14%
same,Population Healthy Nuclei (%),[6],85% and 82%
same,Population Hoechst High Intensity Objects (%),[6],14% and 18%
same,Population Membrane Permeable-Phenotype (%),[6],2% and 0%
same,Population Mitochondria Different-Phenotype (%),[6],11% and 15%
same,Population Mitotic Cells (%),[6],58% and 47%
same,Population Normal (%),[6],85% and 81%
same,Population Pyknosed Nuclei (%),[6],2% and 3%
same,Population Tubulin-Different-Phenotype (%),[6],65% and 63%
same,Total Cell Count,[6],674 and 549
Cc1cc(C2CCCNC2)ccc1Nc1ncc(Br)c(NCc2cccc3c2C(C)(C)C(=O)N3)n1 (stereo not drawn),Population Apoptotic (%),[1],54%
same,Population Fragmented Nuclei (%),[1],4% and 2%
same,Population Healthy Nuclei (%),[1],88% and 83%
same,Population Hoechst High Intensity Objects (%),[1],12% and 15%
same,Population Membrane Permeable-Phenotype (%),[1],2% and 1%
same,Population Mitochondria Different-Phenotype (%),[1],46% and 53%
same,Population Mitotic Cells (%),[1],45%
same,Population Normal (%),[1],87% and 84%
same,Population Pyknosed Nuclei (%),[1],7% and 13%
same,Population Tubulin-Different-Phenotype (%),[1],94% and 92%
same,Total Cell Count,[1],482 and 397
same,Population Apoptotic (%),[2],79% and 80%
same,Population Fragmented Nuclei (%),[2],5% and 6%
same,Population Healthy Nuclei (%),[2],89%
same,Population Hoechst High Intensity Objects (%),[2],13% and 15%
same,Population Membrane Permeable-Phenotype (%),[2],6% and 2%
same,Population Mitochondria Different-Phenotype (%),[2],44% and 59%
same,Population Mitotic Cells (%),[2],20%
same,Population Normal (%),[2],86% and 84%
same,Population Pyknosed Nuclei (%),[2],5% and 4%
same,Population Tubulin-Different-Phenotype (%),[2],95%
same,Total Cell Count,[2],520 and 580
same,Population Apoptotic (%),[3],67% and 55%
same,Population Fragmented Nuclei (%),[3],8% and 5%
same,Population Healthy Nuclei (%),[3],84% and 87%
same,Population Hoechst High Intensity Objects (%),[3],14% and 13%
same,Population Membrane Permeable-Phenotype (%),[3],1%
same,Population Mitochondria Different-Phenotype (%),[3],39% and 34%
same,Population Mitotic Cells (%),[3],32% and 44%
same,Population Normal (%),[3],85% and 86%
same,Population Pyknosed Nuclei (%),[3],7% and 6%
same,Population Tubulin-Different-Phenotype (%),[3],89% and 88%
same,Total Cell Count,[3],567 and 602
same,Population Apoptotic (%),[4],75% and 80%
same,Population Fragmented Nuclei (%),[4],4% and 8%
same,Population Healthy Nuclei (%),[4],89% and 85%
same,Population Hoechst High Intensity Objects (%),[4],17% and 18%
same,Population Membrane Permeable-Phenotype (%),[4],8% and 0%
same,Population Mitochondria Different-Phenotype (%),[4],53% and 64%
same,Population Mitotic Cells (%),[4],25% and 20%
same,Population Normal (%),[4],82% and 81%
same,Population Pyknosed Nuclei (%),[4],5%
same,Population Tubulin-Different-Phenotype (%),[4],97% and 95%
same,Total Cell Count,[4],550 and 640
same,Population Apoptotic (%),[5],26% and 35%
same,Population Fragmented Nuclei (%),[5],12% and 9%
same,Population Healthy Nuclei (%),[5],84% and 87%
same,Population Hoechst High Intensity Objects (%),[5],18% and 20%
same,Population Membrane Permeable-Phenotype (%),[5],2%
same,Population Mitochondria Different-Phenotype (%),[5],13% and 17%
same,Population Mitotic Cells (%),[5],73% and 65%
same,Population Normal (%),[5],81% and 79%
same,Population Pyknosed Nuclei (%),[5],3% and 2%
same,Population Tubulin-Different-Phenotype (%),[5],73% and 85%
same,Total Cell Count,[5],832 and 880
same,Population Apoptotic (%),[6],74% and 87%
same,Population Fragmented Nuclei (%),[6],10% and 12%
same,Population Healthy Nuclei (%),[6],77% and 70%
same,Population Hoechst High Intensity Objects (%),[6],16% and 24%
same,Population Membrane Permeable-Phenotype (%),[6],2% and 3%
same,Population Mitochondria Different-Phenotype (%),[6],65% and 68%
same,Population Mitotic Cells (%),[6],25% and 12%
same,Population Normal (%),[6],83% and 75%
same,Population Pyknosed Nuclei (%),[6],12% and 16%
same,Population Tubulin-Different-Phenotype (%),[6],91%
same,Total Cell Count,[6],517 and 572
COCCN1CCN(CCn2ccc(Nc3ncc4c(n3)-c3c(nn(C)c3-c3ccccc3)C[C@H]4C)n2)CC1,Population Apoptotic (%),[1],55% and 57%
same,Population Fragmented Nuclei (%),[1],2% and 5%
same,Population Healthy Nuclei (%),[1],86% and 79%
same,Population Hoechst High Intensity Objects (%),[1],14% and 13%
same,Population Membrane Permeable-Phenotype (%),[1],3%
same,Population Mitochondria Different-Phenotype (%),[1],44% and 55%
same,Population Mitotic Cells (%),[1],44% and 42%
same,Population Normal (%),[1],85% and 86%
same,Population Pyknosed Nuclei (%),[1],11% and 15%
same,Population Tubulin-Different-Phenotype (%),[1],73% and 85%
same,Total Cell Count,[1],402 and 361
same,Population Apoptotic (%),[2],66% and 76%
same,Population Fragmented Nuclei (%),[2],5%
same,Population Healthy Nuclei (%),[2],76% and 78%
same,Population Hoechst High Intensity Objects (%),[2],21% and 20%
same,Population Membrane Permeable-Phenotype (%),[2],2%
same,Population Mitochondria Different-Phenotype (%),[2],65% and 76%
same,Population Mitotic Cells (%),[2],33% and 23%
same,Population Normal (%),[2],78% and 79%
same,Population Pyknosed Nuclei (%),[2],18% and 16%
same,Population Tubulin-Different-Phenotype (%),[2],94% and 95%
same,Total Cell Count,[2],332 and 297
same,Population Apoptotic (%),[3],48% and 64%
same,Population Fragmented Nuclei (%),[3],7% and 3%
same,Population Healthy Nuclei (%),[3],86% and 90%
same,Population Hoechst High Intensity Objects (%),[3],15% and 17%
same,Population Membrane Permeable-Phenotype (%),[3],1% and 2%
same,Population Mitochondria Different-Phenotype (%),[3],30% and 33%
same,Population Mitotic Cells (%),[3],52% and 35%
same,Population Normal (%),[3],84% and 82%
same,Population Pyknosed Nuclei (%),[3],6%
same,Population Tubulin-Different-Phenotype (%),[3],74% and 75%
same,Total Cell Count,[3],473 and 331
same,Population Apoptotic (%),[4],71% and 78%
same,Population Fragmented Nuclei (%),[4],5% and 2%
same,Population Healthy Nuclei (%),[4],72% and 83%
same,Population Hoechst High Intensity Objects (%),[4],25% and 24%
same,Population Membrane Permeable-Phenotype (%),[4],1% and 2%
same,Population Mitochondria Different-Phenotype (%),[4],71% and 75%
same,Population Mitotic Cells (%),[4],28% and 21%
same,Population Normal (%),[4],74% and 75%
same,Population Pyknosed Nuclei (%),[4],22% and 14%
same,Population Tubulin-Different-Phenotype (%),[4],90% and 92%
same,Total Cell Count,[4],250 and 217
same,Population Apoptotic (%),[5],73% and 30%
same,Population Fragmented Nuclei (%),[5],12% and 8%
same,Population Healthy Nuclei (%),[5],84% and 87%
same,Population Hoechst High Intensity Objects (%),[5],27% and 18%
same,Population Membrane Permeable-Phenotype (%),[5],4% and 2%
same,Population Mitochondria Different-Phenotype (%),[5],5% and 10%
same,Population Mitotic Cells (%),[5],26% and 70%
same,Population Normal (%),[5],72% and 81%
same,Population Pyknosed Nuclei (%),[5],3% and 4%
same,Population Tubulin-Different-Phenotype (%),[5],63% and 68%
same,Total Cell Count,[5],864 and 570
same,Population Apoptotic (%),[6],66%
same,Population Fragmented Nuclei (%),[6],7% and 6%
same,Population Healthy Nuclei (%),[6],89% and 82%
same,Population Hoechst High Intensity Objects (%),[6],24% and 20%
same,Population Membrane Permeable-Phenotype (%),[6],0% and 4%
same,Population Mitochondria Different-Phenotype (%),[6],49% and 51%
same,Population Mitotic Cells (%),[6],33%
same,Population Normal (%),[6],75% and 79%
same,Population Pyknosed Nuclei (%),[6],3% and 10%
same,Population Tubulin-Different-Phenotype (%),[6],86% and 82%
same,Total Cell Count,[6],245 and 220
